Results taken from the array DNA melting data of Ke et al. (doi:10.1101/2024.01.08.574731).

Legend:
[1] = folding enthalpy; higher = less favourable; fluorescence melt of hairpins on a sequencing array, two-state fit; conditions: sodium 0.088 M
Procedure, shortened: (§1)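 On a sequenced MiSeq flow cell, library hairpins with annealed Cy3 and quencher oligos were imaged for Cy3 fluorescence in 2.5 °C steps up to 60 °C, in 50 mM Na-HEPES pH 8.0, 25 mM NaCl. Normalisation used pre-quench Cy3 and control constructs. Bootstrapped two-state fits gave melting temperature and folding enthalpy, combined by inverse variance across four replicates and with fitted temperatures raised by 9.35 °C to match UV melts.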

[2] = melting temperature; fluorescence melt of hairpins on a sequencing array, two-state fit, raised by 9.35 °C to match UV melts; conditions: sodium 0.088 M
Procedure, shortened: as §1

Sequence | folding enthalpy [1] | Tm [2]
GATCTGGATTCAGATC ((((((....)))))) | -39.3 kcal/mol | 48.6 °C
GATCTTCTCAAGATC ((((((...)))))) | -33.3 kcal/mol | 46.7 °C
GCCGAGTCGAAAGACGGC (((..(((....)))))) | -21.2 kcal/mol | 56.6 °C
GCGGGTCTCCGC ((((....)))) | -22.9 kcal/mol | 67.7 °C
GATCGATGTCTCGATC ((((((....)))))) | -39 kcal/mol | 51.5 °C
CGCGGAACAATCCGCG ((((((....)))))) | -37 kcal/mol | 61.5 °C
GGAACGGCGAAAGCCTCC (((..(((....)))))) | -10.3 kcal/mol | 31.6 °C
GACAGCGAAAGCTGGTC ((((((....))).))) | -11.8 kcal/mol | 55 °C
GGTCTCTCGAAAGAGACC (((..(((....)))))) | -35.3 kcal/mol | 60.5 °C
GTATGGGGAAACTCATAC (((((.(....).))))) | -34.5 kcal/mol | 40.5 °C
GAACGCGGAAACGCACTC ((..(((....)))..)) | -8.19 kcal/mol | 30.1 °C
GCGGTCGAAAGACAGCGC ((((((....)))..))) | -27.7 kcal/mol | 69.2 °C
GATCCCGACGGGATC ((((((...)))))) | -28.4 kcal/mol | 68 °C
GCGAATACGAAAGTACGC (((..(((....)))))) | -25 kcal/mol | 44.9 °C
GCGCATCCGAAAGGACGC (((..(((....)))))) | -20.5 kcal/mol | 50.2 °C
GATGCGACGAAAGTCATC (((..(((....)))))) | -13 kcal/mol | 27.8 °C
GATCACTGGGGTGATC ((((((....)))))) | -47.5 kcal/mol | 58.3 °C
GCGTACTAACGC ((((....)))) | -27.2 kcal/mol | 53 °C
GTGAGTGGAAACACCCAC (((.(((....))).))) | -31.4 kcal/mol | 43.2 °C
GCCCCGCGAAAGCTTGGC (((..((....))..))) | -19.9 kcal/mol | 43.1 °C
GCCATGGGAAACTGTGGC ((((..(....)..)))) | -28.2 kcal/mol | 47.1 °C
CGCGGATAGTCCGCG ((((((...)))))) | -40.8 kcal/mol | 63.6 °C
GTCGGAGGAAACTTCGAC ((((.((....)).)))) | -47.7 kcal/mol | 51 °C

Sequence | folding enthalpy [1] | Tm [2]
GCGTAGCGAAAGCCAGGC ((.(.((....)).).)) | -5.07 kcal/mol | 31.1 °C
GATCAGCATCTGATC ((((((...)))))) | -34.2 kcal/mol | 46.7 °C
GGTAGGAAACTACC (((((....))))) | -26.5 kcal/mol | 48.2 °C
GCGCAGCGAAAGCTCGGC ((..(((....)))..)) | -7.59 kcal/mol | 40.3 °C
GCCACGCGAAAGCCGGGC (((..((....))..))) | -24.1 kcal/mol | 58 °C
GTCCGCCGAAAGGCAGAC (((.(((....))).))) | -21.7 kcal/mol | 54.2 °C
GTACGCGAAAGCGGTTAC ((((((....)))..))) | -8.32 kcal/mol | 32.7 °C
GACTGCGAAAGCATTGTC ((((((....)))..))) | -10.4 kcal/mol | 42 °C
GCTGCTGGAAACAACAGC ((((.((....)).)))) | -32.8 kcal/mol | 47.2 °C
GAATTCGGAAACGAACTC ((.((((....)))).)) | -17.4 kcal/mol | 33.7 °C
GCGTGTCGAAAGACCCGC (((.(((....))).))) | -42 kcal/mol | 58 °C
GATCTCATAGAGATC ((((((...)))))) | -38.3 kcal/mol | 55.2 °C
GCTAGGGGAAACCTTAGC ((((.((....)).)))) | -33.7 kcal/mol | 44.5 °C
GTGAGGGAAACCTCAC ((((((....)))))) | -31.7 kcal/mol | 60.2 °C
GTTAAGTCGAAAGACAAC (((..(((....)))))) | -13.4 kcal/mol | 27.8 °C
GCACAGCGAAAGCAGGGC ((.(.((....)).).)) | -25.8 kcal/mol | 62.5 °C
GTCCGTCCGAAAGGAGAC (((..(((....)))))) | -11.8 kcal/mol | 29.1 °C
GCCAGCGAAAGCTAGGC ((((((....))).))) | -25.9 kcal/mol | 66 °C
GATAACGAAAGTTGATC ((((((....))).))) | -11.2 kcal/mol | 27.6 °C
GACAGGCGAAAGCCGTC (((.(((....)))))) | -11.3 kcal/mol | 64.9 °C
GAGGCCGAAAGGCGCCTC ((((((....)))..))) | -12.4 kcal/mol | 42 °C
GCTTAGCGAAAGCGGAGC (((..((....))..))) | -16.8 kcal/mol | 58.7 °C
GATCTAGGAAACTAGGTC ((.((((....)))).)) | -34.3 kcal/mol | 38.6 °C

Sequence | folding enthalpy [1] | Tm [2]
GCGTTCGGAAACGGATGC ((.(.((....)).).)) | -33.1 kcal/mol | 44.7 °C
GCACCGACGAAAGTCTGC (((..(((....)))))) | -16.7 kcal/mol | 35.3 °C
GCGTAGCGAAAGCTAAGC ((.((((....)))).)) | -16.1 kcal/mol | 58.5 °C
CTAATGAAAATTAG (((((....))))) | -7.43 kcal/mol | 26 °C
GCTGGTGGAAACGCCAGC (((((.(....).))))) | -52.9 kcal/mol | 61.8 °C
GGTACGGGAAACCACACC (((..((....))..))) | -16.2 kcal/mol | 33 °C
GACCCCCGAAAGGGGTC (((.(((....)))))) | -19.9 kcal/mol | 67.5 °C
GCGCTCGAAAGAGACCGC ((((((....)))..))) | -21.8 kcal/mol | 44.9 °C
GTGATCGGAAACAATCAC (((((.(....).))))) | -32.9 kcal/mol | 36.3 °C
GCACCTGGAAACAGACGC ((..(((....)))..)) | -15.3 kcal/mol | 29.2 °C
GAACGAGGAAACTTGTTC ((((.((....)).)))) | -28.7 kcal/mol | 43.2 °C
GTTTGCGGAAACGTAAAC ((((.((....)).)))) | -32.3 kcal/mol | 48.6 °C
GCCGGCGAAAGCCATGGC ((((((....)))..))) | -19.9 kcal/mol | 56.1 °C
GAATATCCGAAAGGATTC (((..(((....)))))) | -13.4 kcal/mol | 28.5 °C
CGTACCGGAAACGGGACG (((.(((....))).))) | -36.4 kcal/mol | 64.8 °C
GCACAGCGAAAGCTCTGC (((.(((....))).))) | -25.6 kcal/mol | 40.6 °C
GATCATGGCATGATC ((((((...)))))) | -44 kcal/mol | 51.3 °C
GGCTTACGAAAGTAGGCC (((.(((....))).))) | -43.6 kcal/mol | 60.1 °C
GATCCATGGTGGATC ((((((...)))))) | -36 kcal/mol | 50.6 °C
CGTGACGGAAACGTAACG (((.(((....))).))) | -37.4 kcal/mol | 50.3 °C
CGGTGCGGAAACGCCCG (((.(((....)))))) | -30.8 kcal/mol | 58 °C
GGGAGTGAAAACTCCC ((((((....)))))) | -34.1 kcal/mol | 65.2 °C
GCTGTTCGAAAGAAGAGC (((.(((....))).))) | -37.2 kcal/mol | 50.6 °C
